Results published in ChEMBL document CHEMBL4321805, “A Conformational Restriction Strategy for the Identification of a Highly Selective Pyrimido-pyrrolo-oxazine mTOR Inhibitor” (J Med Chem, 2019).

What was measured:
[1] = molecular target: T1, Serine/threonine-protein kinase mTOR (Homo sapiens, UniProt P42345); assay: Inhibition of alexa fluor 647-labeled kinase tracer 314 binding to recombinant human N-terminal GST-fused mTOR (1360 to 2549 residues) expressed in baculovirus expression system by TR-FRET assay
Outline: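 LanthaScreen TR-FRET tracer displacement. GST-fused truncated mTOR (aa 1360–2549) detected with Eu-anti-GST antibody (2 nM). […] Buffer: 50 mM HEPES, 5 mM MgCl2, 1 mM EGTA, 0.01% Pluronic F-127. Ki derived from displacement.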

mTORC1 = mTORC1 (Homo sapiens, UniProt P42345); assay: Inhibition of mTORC1 in human A2058 cells assessed as reduction in ribosomal protein S6 phosphorylation at Ser235/236 residues incubated for 1 hr by Western blot analysis; format: cell-based
Outline: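 In-cell Western assay. A2058 cells (2 × 10^4/well) grown 24 h at 37 °C, 5% CO2, then exposed 1 h to inhibitor or DMSO. Cells fixed in 4% PFA, blocked, and stained for the phospho-protein with α-tubulin as internal standard; infrared fluorescence read-out. Signals normalized to tubulin and to DMSO controls to derive IC50.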

[2] = molecular target: PI3-kinase p110-alpha/p85-alpha (Homo sapiens, UniProt P42336); assay: Inhibition of alexa fluor 647-labeled kinase tracer 314 binding to recombinant human full-length N-terminal His6-tagged p110alpha/p85alpha expressed in baculovirus expression system by TR-FRET assay
PI3-kinase p110-alpha/p85-alpha, sequence (P27986 whole entry): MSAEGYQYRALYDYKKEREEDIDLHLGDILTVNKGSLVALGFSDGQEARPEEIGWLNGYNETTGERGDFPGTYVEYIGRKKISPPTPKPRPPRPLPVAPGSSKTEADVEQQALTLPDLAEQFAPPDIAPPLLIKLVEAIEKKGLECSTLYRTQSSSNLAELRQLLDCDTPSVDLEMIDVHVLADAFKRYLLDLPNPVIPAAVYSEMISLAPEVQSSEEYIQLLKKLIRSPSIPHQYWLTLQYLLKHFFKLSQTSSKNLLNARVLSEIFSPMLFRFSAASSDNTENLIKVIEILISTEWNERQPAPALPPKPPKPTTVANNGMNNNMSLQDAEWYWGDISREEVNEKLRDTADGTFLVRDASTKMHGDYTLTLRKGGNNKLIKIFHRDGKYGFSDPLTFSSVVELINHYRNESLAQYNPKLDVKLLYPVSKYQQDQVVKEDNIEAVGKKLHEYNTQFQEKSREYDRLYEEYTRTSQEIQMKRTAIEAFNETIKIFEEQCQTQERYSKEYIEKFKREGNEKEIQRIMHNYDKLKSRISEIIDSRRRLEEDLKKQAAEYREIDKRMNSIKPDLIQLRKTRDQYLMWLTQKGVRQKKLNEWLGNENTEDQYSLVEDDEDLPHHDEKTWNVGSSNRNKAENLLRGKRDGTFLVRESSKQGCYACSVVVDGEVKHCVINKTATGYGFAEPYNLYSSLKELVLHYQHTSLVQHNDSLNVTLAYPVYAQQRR
PI3-kinase p110-alpha/p85-alpha, sequence (P42336 whole entry): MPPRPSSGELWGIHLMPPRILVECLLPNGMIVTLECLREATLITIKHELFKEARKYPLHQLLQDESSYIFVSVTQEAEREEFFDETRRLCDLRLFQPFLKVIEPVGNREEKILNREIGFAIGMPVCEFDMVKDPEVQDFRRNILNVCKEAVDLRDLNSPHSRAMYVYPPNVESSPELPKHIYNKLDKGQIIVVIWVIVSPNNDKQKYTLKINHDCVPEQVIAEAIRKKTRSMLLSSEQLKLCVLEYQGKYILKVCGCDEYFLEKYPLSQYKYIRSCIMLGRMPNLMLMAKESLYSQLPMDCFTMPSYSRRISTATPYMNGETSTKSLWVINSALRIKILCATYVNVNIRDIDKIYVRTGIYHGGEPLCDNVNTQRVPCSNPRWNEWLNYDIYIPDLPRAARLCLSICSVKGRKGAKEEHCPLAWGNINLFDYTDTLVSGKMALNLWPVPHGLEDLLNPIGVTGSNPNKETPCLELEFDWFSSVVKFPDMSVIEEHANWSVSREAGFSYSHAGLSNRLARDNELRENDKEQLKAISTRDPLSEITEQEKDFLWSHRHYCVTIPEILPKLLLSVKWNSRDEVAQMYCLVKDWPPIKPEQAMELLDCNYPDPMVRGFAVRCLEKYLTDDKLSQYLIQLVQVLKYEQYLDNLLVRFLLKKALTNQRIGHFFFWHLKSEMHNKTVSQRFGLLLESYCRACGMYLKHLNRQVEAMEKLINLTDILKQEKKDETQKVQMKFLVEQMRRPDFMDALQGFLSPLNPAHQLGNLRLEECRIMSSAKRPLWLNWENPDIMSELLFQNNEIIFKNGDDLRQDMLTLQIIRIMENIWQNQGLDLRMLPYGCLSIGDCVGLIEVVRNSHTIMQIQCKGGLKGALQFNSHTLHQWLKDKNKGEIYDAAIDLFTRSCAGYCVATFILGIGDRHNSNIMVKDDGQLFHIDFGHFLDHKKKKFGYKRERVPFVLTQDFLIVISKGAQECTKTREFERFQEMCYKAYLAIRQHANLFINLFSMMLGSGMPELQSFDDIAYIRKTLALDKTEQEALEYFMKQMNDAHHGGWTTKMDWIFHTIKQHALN

CYP1A1 = molecular target: T2, CYP1A1 (Homo sapiens, UniProt P04798); assay: Substrate activity at recombinant human CYP1A1 expressed in baculovirus infected insect cells assessed as parent compound remaining at 1 uM incubated for 60 mins in absence of NADP+-regenerating system by LC-MS analysis; format: ADME; details: read-out: Stability
T2 sequence (P04798 whole entry): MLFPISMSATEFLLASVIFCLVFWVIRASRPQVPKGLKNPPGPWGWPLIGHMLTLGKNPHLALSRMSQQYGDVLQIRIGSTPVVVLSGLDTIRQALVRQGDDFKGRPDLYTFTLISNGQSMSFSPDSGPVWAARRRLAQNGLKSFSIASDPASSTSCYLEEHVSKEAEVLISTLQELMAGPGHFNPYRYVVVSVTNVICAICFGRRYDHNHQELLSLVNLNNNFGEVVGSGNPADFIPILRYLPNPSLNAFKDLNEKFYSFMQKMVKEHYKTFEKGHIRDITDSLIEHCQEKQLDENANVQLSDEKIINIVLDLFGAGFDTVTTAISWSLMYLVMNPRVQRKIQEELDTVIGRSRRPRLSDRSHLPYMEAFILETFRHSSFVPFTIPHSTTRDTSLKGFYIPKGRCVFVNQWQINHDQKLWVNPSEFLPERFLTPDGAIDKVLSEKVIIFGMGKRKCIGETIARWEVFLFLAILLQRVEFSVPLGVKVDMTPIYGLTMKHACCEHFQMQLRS
Outline: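 Baculovirus/insect-cell Supersomes, each expressing a single human CYP, at 25 pmol/mL. Compound at 1 μM (0.25% DMSO), 37 °C, 60 min. Reactions run with a NADP+-regenerating cofactor mix or, as negative control, without cofactors and glucose-6-phosphate dehydrogenase. Stopped with ACN containing internal standard. Duplicates; % remaining from absolute amounts.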

[3] = molecular target: T1, Serine/threonine-protein kinase mTOR; assay: Binding affinity to wild-type human partial length mTOR (L1382 to W2549 residues) expressed in mammalian expression system by kinome scan assay
Outline: (§1)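 DNA-tagged kinases competed against immobilized ligand with an 11-point 3-fold serial dilution starting from 30 μM. Kinase bound measured by qPCR of the DNA tags. Kd from standard dose–response curves with the Hill equation (Hill slope −1); mean of duplicate experiments.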

[4] = molecular target: T3, Phosphatidylinositol 4,5-bisphosphate 3-kinase catalytic subunit delta isoform (Homo sapiens, UniProt O00329); assay: Binding affinity to human wild-type partial length PI3Kdelta (R108 to Q1044 residues) expressed in mammalian expression system by kinome scan assay; outline: as §1
T3 sequence (O00329 whole entry): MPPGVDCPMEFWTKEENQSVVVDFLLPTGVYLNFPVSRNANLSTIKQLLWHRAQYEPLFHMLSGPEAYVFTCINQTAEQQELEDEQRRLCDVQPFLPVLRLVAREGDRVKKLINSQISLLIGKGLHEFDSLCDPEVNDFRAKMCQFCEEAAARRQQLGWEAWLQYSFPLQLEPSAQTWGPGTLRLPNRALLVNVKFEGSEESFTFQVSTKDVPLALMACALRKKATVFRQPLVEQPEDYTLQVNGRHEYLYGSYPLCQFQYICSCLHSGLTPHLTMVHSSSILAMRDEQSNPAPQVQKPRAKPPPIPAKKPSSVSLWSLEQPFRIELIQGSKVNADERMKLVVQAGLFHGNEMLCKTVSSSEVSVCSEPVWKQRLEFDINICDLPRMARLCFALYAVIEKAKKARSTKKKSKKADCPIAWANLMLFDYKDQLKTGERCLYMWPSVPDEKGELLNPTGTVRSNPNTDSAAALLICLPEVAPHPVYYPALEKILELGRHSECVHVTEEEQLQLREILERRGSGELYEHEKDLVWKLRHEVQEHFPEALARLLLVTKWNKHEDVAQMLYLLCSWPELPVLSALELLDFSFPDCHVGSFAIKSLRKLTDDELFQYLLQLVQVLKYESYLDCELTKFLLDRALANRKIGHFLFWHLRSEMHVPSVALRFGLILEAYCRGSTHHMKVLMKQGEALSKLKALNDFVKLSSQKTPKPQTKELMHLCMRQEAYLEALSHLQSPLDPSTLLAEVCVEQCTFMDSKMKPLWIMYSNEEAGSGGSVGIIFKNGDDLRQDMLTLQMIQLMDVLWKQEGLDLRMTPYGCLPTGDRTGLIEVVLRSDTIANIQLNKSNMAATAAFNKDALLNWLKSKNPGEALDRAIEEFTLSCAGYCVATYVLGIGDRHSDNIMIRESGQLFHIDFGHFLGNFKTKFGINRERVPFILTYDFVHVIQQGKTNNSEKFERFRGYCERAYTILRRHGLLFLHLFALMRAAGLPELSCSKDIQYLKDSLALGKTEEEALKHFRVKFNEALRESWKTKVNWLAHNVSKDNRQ

[5] = molecular target: Phosphatidylinositol 4,5-bisphosphate 3-kinase catalytic subunit gamma isoform (Homo sapiens, UniProt P48736); assay: Binding affinity to human wild-type partial length PI3Kgamma (S144 to A1102 residues) expressed in mammalian expression system by kinome scan assay; outline: as §1
Phosphatidylinositol 4,5-bisphosphate 3-kinase catalytic subunit gamma isoform, sequence (P48736 whole entry, the tested form may be a part, canonical isoform): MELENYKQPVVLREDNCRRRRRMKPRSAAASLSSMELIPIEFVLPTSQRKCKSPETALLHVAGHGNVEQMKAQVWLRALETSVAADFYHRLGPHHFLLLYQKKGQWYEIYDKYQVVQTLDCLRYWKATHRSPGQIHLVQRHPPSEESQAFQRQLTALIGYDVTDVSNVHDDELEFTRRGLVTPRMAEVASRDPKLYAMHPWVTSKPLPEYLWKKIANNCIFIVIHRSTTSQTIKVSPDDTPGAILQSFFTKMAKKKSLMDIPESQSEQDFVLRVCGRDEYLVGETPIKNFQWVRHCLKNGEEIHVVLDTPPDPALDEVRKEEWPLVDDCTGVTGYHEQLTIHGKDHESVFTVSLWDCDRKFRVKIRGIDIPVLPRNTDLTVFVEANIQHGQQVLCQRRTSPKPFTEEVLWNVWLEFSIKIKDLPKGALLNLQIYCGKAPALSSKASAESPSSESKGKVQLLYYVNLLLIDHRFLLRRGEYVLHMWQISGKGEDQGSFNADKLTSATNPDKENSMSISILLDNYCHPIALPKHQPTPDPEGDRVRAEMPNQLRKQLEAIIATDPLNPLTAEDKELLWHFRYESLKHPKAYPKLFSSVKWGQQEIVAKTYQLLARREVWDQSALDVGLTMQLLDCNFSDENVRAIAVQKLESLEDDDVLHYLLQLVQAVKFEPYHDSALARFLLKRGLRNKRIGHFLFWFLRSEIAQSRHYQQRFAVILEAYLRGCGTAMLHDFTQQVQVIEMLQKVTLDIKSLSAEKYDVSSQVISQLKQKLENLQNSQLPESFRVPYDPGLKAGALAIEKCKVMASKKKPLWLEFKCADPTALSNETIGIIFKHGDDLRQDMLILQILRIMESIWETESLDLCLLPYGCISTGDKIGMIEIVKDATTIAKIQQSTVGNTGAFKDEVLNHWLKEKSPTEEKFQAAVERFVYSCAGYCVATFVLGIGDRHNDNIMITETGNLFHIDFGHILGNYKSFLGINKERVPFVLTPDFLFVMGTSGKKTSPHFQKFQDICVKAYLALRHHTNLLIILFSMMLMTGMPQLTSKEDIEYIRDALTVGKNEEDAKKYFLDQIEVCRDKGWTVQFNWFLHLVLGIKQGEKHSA

[6] = molecular target: Phosphatidylinositol 4-kinase beta (Homo sapiens, UniProt Q9UBF8); assay: Binding affinity to wild-type human full-length PI4Kbeta (M1 to M828 residues) expressed in mammalian expression system by kinome scan assay
Phosphatidylinositol 4-kinase beta, sequence (Q9UBF8 whole entry, the tested form may be a part): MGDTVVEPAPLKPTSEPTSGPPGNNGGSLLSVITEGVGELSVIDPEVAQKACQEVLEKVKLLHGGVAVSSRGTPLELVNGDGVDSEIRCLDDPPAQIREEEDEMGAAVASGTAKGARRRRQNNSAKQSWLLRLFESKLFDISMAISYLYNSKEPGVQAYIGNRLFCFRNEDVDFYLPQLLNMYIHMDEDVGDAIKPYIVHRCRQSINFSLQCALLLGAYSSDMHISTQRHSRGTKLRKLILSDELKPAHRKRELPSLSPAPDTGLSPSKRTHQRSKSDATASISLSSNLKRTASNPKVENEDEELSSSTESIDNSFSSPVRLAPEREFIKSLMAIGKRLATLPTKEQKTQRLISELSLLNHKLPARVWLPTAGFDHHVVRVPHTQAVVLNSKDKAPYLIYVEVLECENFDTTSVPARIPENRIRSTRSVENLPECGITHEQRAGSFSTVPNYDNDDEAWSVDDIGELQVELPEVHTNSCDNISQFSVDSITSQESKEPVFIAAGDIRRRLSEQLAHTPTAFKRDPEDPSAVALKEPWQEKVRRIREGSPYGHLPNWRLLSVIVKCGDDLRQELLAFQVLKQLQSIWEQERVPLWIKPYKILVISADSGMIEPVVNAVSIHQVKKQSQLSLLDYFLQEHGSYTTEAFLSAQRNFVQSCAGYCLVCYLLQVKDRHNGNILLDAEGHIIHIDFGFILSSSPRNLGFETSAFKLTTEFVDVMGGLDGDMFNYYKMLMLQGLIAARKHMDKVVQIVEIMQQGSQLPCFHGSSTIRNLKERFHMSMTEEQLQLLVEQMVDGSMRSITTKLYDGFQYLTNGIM
Outline: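 Competition binding: compound competes with an immobilized ligand for a DNA-tagged kinase. The 11-point, 3-fold serial dilution starts at 30 μM. Bound kinase is quantified by qPCR of the DNA tag. Kd is fitted to a standard dose–response curve using the Hill equation with slope fixed at −1, and reported as the mean of duplicate experiments.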

[7] = molecular target: Phosphatidylinositol 3-kinase catalytic subunit type 3 (Homo sapiens, UniProt Q8NEB9); assay: Binding affinity to human wild-type partial length VPS34 (S282 to H879 residues) expressed in mammalian expression system by kinome scan assay; outline: as §1
Phosphatidylinositol 3-kinase catalytic subunit type 3, sequence (Q8NEB9 whole entry, the tested form may be a part): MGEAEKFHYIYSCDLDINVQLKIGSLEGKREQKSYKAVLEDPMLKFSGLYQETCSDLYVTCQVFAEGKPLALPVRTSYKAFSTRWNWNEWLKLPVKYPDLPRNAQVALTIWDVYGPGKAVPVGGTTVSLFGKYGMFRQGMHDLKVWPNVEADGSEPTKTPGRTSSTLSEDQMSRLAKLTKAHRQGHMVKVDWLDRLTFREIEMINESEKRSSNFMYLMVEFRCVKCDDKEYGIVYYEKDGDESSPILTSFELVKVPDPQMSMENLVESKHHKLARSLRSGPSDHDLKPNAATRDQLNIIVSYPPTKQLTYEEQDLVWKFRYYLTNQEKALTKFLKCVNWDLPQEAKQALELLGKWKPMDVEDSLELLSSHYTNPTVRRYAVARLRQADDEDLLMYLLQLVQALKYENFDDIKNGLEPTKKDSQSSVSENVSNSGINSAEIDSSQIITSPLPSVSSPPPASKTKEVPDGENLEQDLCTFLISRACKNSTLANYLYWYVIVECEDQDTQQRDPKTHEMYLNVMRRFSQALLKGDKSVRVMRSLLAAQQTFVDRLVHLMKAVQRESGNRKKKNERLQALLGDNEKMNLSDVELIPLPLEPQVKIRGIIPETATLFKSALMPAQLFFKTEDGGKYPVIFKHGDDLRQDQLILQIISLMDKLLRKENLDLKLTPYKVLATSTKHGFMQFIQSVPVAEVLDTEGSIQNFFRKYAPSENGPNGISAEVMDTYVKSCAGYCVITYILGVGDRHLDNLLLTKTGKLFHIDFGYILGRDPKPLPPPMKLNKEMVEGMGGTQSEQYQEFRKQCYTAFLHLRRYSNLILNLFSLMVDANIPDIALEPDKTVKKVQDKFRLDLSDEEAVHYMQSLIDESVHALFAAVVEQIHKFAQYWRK

C[C@@H]1COCCN1c1nc(-c2cnc(N)cn2)nc2c1C[C@@H]1COCCN21
Ki [1]: 0.008 µM | IC50 (mTORC1): 0.06 µM | Ki [2]: 1.69 µM | remaining at 1 h, 1 µM (CYP1A1): 96% | Kd [3]: 0.0035 µM | Kd [4]: 12 µM | Kd [5]: 11 µM | Kd [6]: > 30 µM | Kd [7]: 3.2 µM

C[C@@H]1COCCN1c1nc(-c2cnc(N)nc2)nc2c1C[C@@H]1COCCN21
Ki [1]: 0.0025 µM | IC50 (mTORC1): 0.055 µM | Ki [2]: 0.536 µM | remaining at 1 h, 1 µM (CYP1A1): 93% | Kd [3]: 0.014 µM | Kd [4]: 1.9 µM | Kd [5]: 1.8 µM | Kd [6]: > 30 µM | Kd [7]: 0.98 µM

C[C@@H]1COCCN1c1nc(-c2ccc(N)nc2)nc2c1C[C@@H]1COCCN21
Ki [1]: 0.013 µM | IC50 (mTORC1): 0.061 µM | Ki [2]: 2.15 µM | remaining at 1 h, 1 µM (CYP1A1): 109% | Kd [3]: 0.034 µM | Kd [4]: 6.2 µM | Kd [5]: 8.7 µM | Kd [6]: > 30 µM | Kd [7]: 2.1 µM
